Bioassay records as filed in PubChem.
LEDGF integ inh: blockers of LEDGF/p75-dependent integrase strand transfer – biochemical, TR-FRET, high throughput, primary screen | inhibition, % at 3.7 µM | HIV-1 integrase (with human LEDGF/p75) | TR-FRET IN-LEDGF/p75 DNA integration, Eu/Cy5 | actives 0.64% (n = 370,000);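 active = inhibition above the screen-wide mean plus 3 SD, cut at about 13% in these data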;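 note: signal is the Cy5 over europium emission ratio at 671 and 618 nm; 0% = plate median of compound wells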
UHRF1 MBD2 ctr: UHRF1 methylated DNA binding inhibitors, primary screen, counter-screen for MBD2 inhibitor project, biochemical, TR-FRET, human UHRF1, single concentration. inhibition, % at 4.4 µM. actives 0.75% (n = 370,000). AID 687016, 2013. UHRF1 binding to methylated oligo; in the data active = inhibition above about 21%;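 note: UHRF1 SRA domain binding a hemimethylated CpG hairpin DNA probe; 0% = median of test compound wells and 100% = reference inhibitor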
MBD2 inh: inhibitors of MBD2 binding to methylated DNA, primary screen, biochemical, TR-FRET, DNA-binding domain, human | Methyl-CpG-binding domain protein 2 (Homo sapiens), Q9UBB5 | MBD2 binding to methylated oligonucleotide | inhibition, % at 4.4 µM | actives 0.31% (n = 370,000) | AID 686964, 2013; in the data active = inhibition above about 13%
Target sequence (Q9UBB5 whole entry, looked up, the tested form may be a part): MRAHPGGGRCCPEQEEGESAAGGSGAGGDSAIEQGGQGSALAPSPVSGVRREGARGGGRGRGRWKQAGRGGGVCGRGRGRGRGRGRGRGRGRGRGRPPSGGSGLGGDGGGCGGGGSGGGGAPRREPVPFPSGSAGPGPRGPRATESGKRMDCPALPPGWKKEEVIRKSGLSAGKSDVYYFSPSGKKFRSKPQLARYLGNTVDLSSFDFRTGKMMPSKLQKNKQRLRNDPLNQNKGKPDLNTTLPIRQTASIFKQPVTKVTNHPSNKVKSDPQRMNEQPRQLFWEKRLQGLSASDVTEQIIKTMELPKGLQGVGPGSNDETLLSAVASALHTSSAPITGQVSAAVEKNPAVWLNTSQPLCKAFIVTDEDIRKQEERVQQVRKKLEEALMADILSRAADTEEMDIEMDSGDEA
CASP6 VEID inh: human caspase-6 inhibitors, primary screen, biochemical, VEID-R110 fluorescence, single point, set 2; P55212; purified caspase-6, Z-VEID-R110 cleavage fluorescence; inhibition, % at 12.5 µM; actives 0.53% (n = 350,000); AID 686996, 2013;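 active = mean inhibition across replicates at least about 35%, with every replicate also reaching that limit, limit read from the data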;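 note: 0% = median of neutral control wells and 100% = no fluorescence left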
Target sequence (P55212 24-179 limits assumed): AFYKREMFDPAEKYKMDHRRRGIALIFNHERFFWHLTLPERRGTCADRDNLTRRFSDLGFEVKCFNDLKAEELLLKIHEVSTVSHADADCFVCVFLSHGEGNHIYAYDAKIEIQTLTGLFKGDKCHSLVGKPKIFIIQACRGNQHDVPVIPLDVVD
Target sequence (P55212 194-293 limits assumed): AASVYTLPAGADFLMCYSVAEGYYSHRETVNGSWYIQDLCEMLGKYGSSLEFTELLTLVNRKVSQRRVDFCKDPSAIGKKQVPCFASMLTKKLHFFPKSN
NSD2 inh: NSD2 histone methyltransferase inhibitors, primary screen, biochemical, AlphaScreen, single concentration, set 2. Histone-lysine N-methyltransferase NSD2 (Homo sapiens), O96028. NSD2 peptide methylation, 120 min. inhibition, % at 12.5 µM. actives 0.54% (n = 310,000); in the data active = inhibition above about 50%
TDP2 absorb: human TDP2 enzyme inhibitors, primary screen, biochemical, epi absorbance, recombinant enzyme. Tyrosyl-DNA phosphodiesterase 2 (Homo sapiens), O95551. T5PNP hydrolysis, p-nitrophenol absorbance 415 nm. inhibition, % at 12.8 µM. actives 0.34% (n = 370,000);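 active = inhibition above the mean of all tested compounds plus 3 SD, set per campaign, cut at about 25% in these data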;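 note: 0% = DMSO with enzyme and 100% = buffer with substrate but no TDP2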
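System: recombinant human TDP2 / Amount: 120 nM TDP2 per well / Also added: 5 mM T5PNP chromogenic substrate / Doses: 12.8 µM single point, 1% DMSO / Incubation: 2 h at 37 °C / Detection: p-Nitrophenol epi absorbance / Evaluation: % inhibition relative to enzyme-containing and enzyme-free wells / Repeats: singlicate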
AlphaScreen art: AlphaScreen signal interference with preloaded methylated product, dose response, artefact control for NSD2 inhibitor project, biochemical, cherry-picked samples; shares compounds with NSD2 inh; AlphaScreen artifact counterscreen, preloaded methylated H4 peptide; AC35, µM (titrated, usually from 10 µM), inactives show at the top dose activity change, negative = signal loss; actives 9.4% (n = 1,500); AID 1053174, 2014; call rule not given here
The depositor's hits bear a star; · = no result shown; + = active, no number. An excerpt weighted towards active compounds, which were near 1.8% of everything screened.

SMILES | LEDGF integ inh | UHRF1 MBD2 ctr | MBD2 inh | CASP6 VEID inh | NSD2 inh | TDP2 absorb | AlphaScreen art
Cc1cccc(C(=O)NCC(=O)OCc2nnc(-c3ccccc3)o2)c1 | -1.3 | 1.3 | -2.8 | 0.3 | + | 8.4 | -0.7%
CC1CCC2C(C1)c1sc(=O)[nH]c1SC2(C)C (stereo not drawn) | 1.2 | 1.3 | 2.3 | · | 111.0* | 6.2 | -2.0%
C[C@@H]1CN([C@H](C)CO)S(=O)(=O)c2ccc(C#CC3CC3)cc2O[C@@H]1CN(C)S(C)(=O)=O | · | · | · | -1.9 | · | · | ·
Cc1ccc(C(=O)Nc2ccc(CC(=O)O)cc2)o1 | 1.5 | 5.8 | 2.8 | · | 126.2* | 0.6 | -3.1%
COc1ccc2c(c1)Cc1sc(NC(=O)c3ccccc3)nc1-2 | 7.8 | -7.8 | -9.6 | · | 127.8* | 18.9 | -4.9%
COc1ccc(C(C(=O)NC(C)(C)C)N(C(=O)CCC(=O)Nc2cc(C)on2)c2ccccc2F)cc1 (stereo not drawn) | 2.5 | 0.5 | -3.9 | 6.5 | 77.3* | 3.3 | -0.2%
COc1ccccc1NC(=O)N1CC(=O)N2[C@H](CO)[C@@H](c3ccc(-c4ccccc4)cc3)[C@H]2C1 | · | · | · | 2.8 | · | · | ·
C[C@@H]1CN([C@@H](C)CO)C(=O)Cc2cc(NC(=O)NC3CCCCC3)ccc2O[C@H]1CN(C)CC1CCCCC1 | · | · | · | -5.9 | · | · | ·
Cc1cc(NC(=O)CSc2nc3ccccc3cc2C#N)no1 | -0.8 | 0.3 | 1.0 | -2.3 | 54.9* | 17.9 | -2.8%
CO[C@@H](CN(C)C(=O)c1cnccn1)[C@@H](C)CN([C@@H](C)CO)S(=O)(=O)c1ccc(C)cc1 | · | · | · | 0.8 | · | · | ·
CCOc1ccccc1/C=N/NC(=O)c1nnn(-c2nonc2N)c1CN1CCC(C)CC1 | -0.3 | 1.7 | -3.2 | -0.8 | 82.8* | 3.3 | -9.4%
O=C1C(Cl)=C(NCCN2CCCCC2)C(=O)c2ccccc21 | · | · | · | · | 57.9* | · | -4.3%
CC1CCCCN1C(=O)CCNC(=O)Cn1cnc2ccccc2c1=O (stereo not drawn) | -0.9 | -1.4 | 0.2 | -1.0 | 93.5* | 8.9 | 0.9%
C/C=C/c1ccc([C@@H]2[C@@H](CO)N(C(C)=O)[C@H]2CNC(=O)CC2CC2)cc1 | · | · | · | 0.7 | · | · | ·
COc1ccc(CNC(=O)CCCN2C(=O)NC3(CCCC3)C2=O)cc1 | -3.6 | -0.3 | 0.9 | -3.0 | 58.0* | 10.6 | -5.5%
CCN(CC)c1ccc(C(=C2C=CC(=[N+](CC)CC)C=C2)c2ccc(N(CC)CC)cc2)cc1 | -22.0 | -2.1 | -1.9 | 25.1 | 154.2* | -6.8 | 0.428µM*
CC(=O)NC(=S)Nc1ccc(NC(=S)NC(=O)/C=C/c2ccco2)cc1 | 3.4 | -2.0 | 0.1 | 1.8 | 1.4 | -5.0 | ·
O=C(NCC[C@@H]1CC[C@H](NS(=O)(=O)c2ccc(F)cc2)[C@@H](CO)O1)Nc1ccc(F)cc1 | · | · | · | 0.3 | · | · | ·
CCC(=O)N[C@@H]1CC[C@H](CC(=O)NCc2ccc(OC)cc2)O[C@H]1CO | · | · | · | -2.6 | · | · | ·
C[C@H]1CCCCO[C@@H](CN(C)C(=O)Nc2ccccc2)[C@@H](C)CN([C@@H](C)CO)C(=O)c2cc(NC(=O)c3ccccc3)ccc2O1 | · | · | · | -0.7 | · | · | ·
COc1ccc(CCNC(=O)Nc2ccc3c(c2)c(=O)n(C)n3CC=C(C)C)cc1OC | 0.5 | -3.9 | -5.0 | 0.3 | 52.0* | 4.5 | -2.9%
COc1ccc(NC2=CC(c3cccc(OC)c3)N(c3ccc(OC)cc3)C2=O)cc1 (stereo not drawn) | 0.8 | -2.0 | 1.2 | · | 51.8* | -2.5 | -7.8%
CC(C)NC(=O)N(C)C[C@@H]1Oc2c(NS(C)(=O)=O)cccc2C(=O)N([C@H](C)CO)C[C@H]1C | · | · | · | -0.2 | · | · | ·
CCCCn1cnc2c(=S)nc(N)[nH]c21 | 3.8 | -2.4 | -2.4 | -5.7 | 56.9* | 8.7 | 2.7%
CCNCCNc1ccc(Cl)cc1[N+](=O)[O-] | -1.8 | -26.5 | -24.0 | · | 63.8* | 1.4 | -3.4%
SMILES | LEDGF integ inh | UHRF1 MBD2 ctr | MBD2 inh | CASP6 VEID inh | NSD2 inh | TDP2 absorb | AlphaScreen art
FC(F)(F)c1ccc(N/N=C/c2cccnc2)nc1 | 2.2 | 1.2 | -2.5 | 0.0 | 116.3* | 16.9 | -2.4%
C[C@@H]1CN([C@H](C)CO)C(=O)c2cc(NC(=O)Cn3cnnn3)ccc2O[C@@H]1CN(C)S(=O)(=O)c1ccc(Cl)cc1 | · | · | · | 3.3 | · | · | ·
Nc1c(C(=O)OCC2CCCO2)c2nc3ccccc3nc2n1C1CCCCC1 (stereo not drawn) | 2.2 | 4.1 | -0.1 | 9.9 | 75.9* | 7.5 | -7.0%
COc1ccc(OC)c(C(=O)CN2CCN(S(=O)(=O)c3ccc(Br)cc3)CC2)c1 | 3.3 | -2.8 | -5.6 | · | 2.7 | 7.7 | ·
CC(=O)c1ccc(N(CC(=O)NCCc2ccccc2)C(=O)c2csnn2)cc1 | 4.2 | 1.9 | 0.3 | 0.5 | 70.4* | -0.8 | -0.9%
COc1ccccc1/C=C/C(=O)Oc1cccc2cccnc12 | -3.1 | -1.9 | -1.3 | 3.3 | -5.1 | -11.8 | ·
COCC(=O)Nc1ccc2c(c1)C(=O)N(C)C[C@H](OC)[C@H](C)CN(CCC(F)(F)F)[C@H](C)CO2 | · | · | · | -1.5 | · | · | ·
COc1cccc(C#Cc2ccc3c(c2)O[C@H](CN(C)S(=O)(=O)c2ccccc2F)[C@@H](C)CN([C@@H](C)CO)S3(=O)=O)c1 | · | · | · | 2.5 | · | · | ·
CCN(CC)CCCN1C(=O)C(=O)/C(=C(/O)c2cc(C)ccc2C)C1c1cccnc1 (stereo not drawn) | -2.9 | 1.3 | 3.7 | · | 1.9 | -2.7 | ·
C[n+]1ccc(/C=C/c2ccccc2O)c2ccccc21 | -1.5 | 3.4 | -3.0 | -9.0 | 50.4* | -6.6 | -6.3%
CN(C)C(=O)C[C@H]1CC[C@@H]2[C@H](COc3ccc(NC(=O)c4ccc(F)c(F)c4)cc3C(=O)N2C)O1 | · | · | · | 0.5 | · | · | ·
C[C@H](NC(=O)C[C@H]1CC[C@@H](NC(=O)Cc2ccccn2)[C@@H](CO)O1)c1ccccc1 | · | · | · | -1.6 | · | · | ·
